Measured values taken from ChEMBL document CHEMBL4049455, “Discovery of a B-Cell Lymphoma 6 Protein-Protein Interaction Inhibitor by a Biophysics-Driven Fragment-Based Approach” (J Med Chem, 2017).
pKd: −log10 of the molar value. Values belong to the compound of their own block, whether it stands above or below them. The source made the active and inactive calls. The calls are words filed in the database; no cut-off is given here.

Key:
[1] = target: T1, B-cell lymphoma 6 protein (Homo sapiens, UniProt P41182); assay: Binding affinity to captured wild-type human biotinylated Avi-tagged BCL6 BTB domain (5 to 129 amino acid residues) expressed in Escherichia coli BL21 (DE3) by SPR analysis
[2] = system: B-cell lymphoma 6 protein (Homo sapiens), P41182 [C8Q,C67R,C84N]; assay: Binding affinity to human biotinylated His/Avi/SUMO/FLAG-tagged BCL6 BTB domain (5 to 129 amino acid residues) C8Q/C67R/C84N triple mutant expressed in Escherichia coli BL21 (DE3) by STD-NMR spectroscopy
How it was run: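 STD-NMR was run on a sample of 400 μM ligand with 20 μM BCL6 BTB at 15 °C, using 32 scans. On- and off-resonance saturation was at 0.4 and 30 ppm, with 2.0 s total saturation. Binding was read as signal decrease on on-resonance irradiation.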

[3] = system: B-cell lymphoma 6 protein (Homo sapiens), P41182 [C8Q,C67R,C84N]; assay: Inhibition of BCoR peptide binding to human biotinylated His/Avi/SUMO/FLAG-tagged BCL6 BTB domain (5 to 129 amino acid residues) C8Q/C67R/C84N triple mutant expressed in Escherichia coli BL21 (DE3) by SPR competition assay
[4] = target: T1, B-cell lymphoma 6 protein; assay: Binding affinity to recombinant RED-NHS labeled BCL6 BTB domain (unknown origin) expressed in Escherichia coli BL21 (DE3) after 10 mins by microscale thermophoresis method
[5] = target: T2, B-cell lymphoma 6 protein (Homo sapiens, UniProt P41182, C67R/C84N/C8Q); assay: Binding affinity to captured human biotinylated Avi-tagged BCL6 BTB domain (5 to 129 amino acid residues) C8Q/C67R/C84N triple mutant expressed in Escherichia coli BL21 (DE3) by SPR analysis
How it was run: (§1)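 Biacore 4000 SPR. Biotinylated BTB (mutant or wild-type) was captured, and wild-type was also amine-coupled on a separate spot, with NeutrAvidin detected as a reference spot. Responses were referenced between spots. Fragments were run from a top concentration of 1 mM in 2-fold dilutions. KD came from equilibrium response plotted against concentration, with BCoR peptide (100 μM) as the positive control.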

[6] = target: T1, B-cell lymphoma 6 protein; assay: Binding affinity to coupled wild-type human biotinylated Avi-tagged BCL6 BTB domain (5 to 129 amino acid residues) expressed in Escherichia coli BL21 (DE3) by SPR analysis; how it was run: as §1
[7] = target: T1, B-cell lymphoma 6 protein; assay: Binding affinity to wild-type human biotinylated Avi-tagged BCL6 BTB domain (5 to 129 amino acid residues) expressed in Escherichia coli BL21 (DE3) using 1 % DMSO by SPR analysis
How it was run: (§2)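 SPR (Biacore 4000) binding of BCoR peptide to immobilized wild-type or Cys-mutant BTB in running buffer containing 1%, 3% or 5% DMSO. Peptide ran from a top concentration of 100 μM in 2-fold dilutions. KD and Rmax were fitted from equilibrium response against peptide concentration.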

[8] = target: T1, B-cell lymphoma 6 protein; assay: Binding affinity to wild-type human biotinylated Avi-tagged BCL6 BTB domain (5 to 129 amino acid residues) expressed in Escherichia coli BL21 (DE3) using 3 % DMSO by SPR analysis; how it was run: as §2
[9] = target: T1, B-cell lymphoma 6 protein; assay: Binding affinity to wild-type human biotinylated Avi-tagged BCL6 BTB domain (5 to 129 amino acid residues) expressed in Escherichia coli BL21 (DE3) using 5 % DMSO by SPR analysis; how it was run: as §2
[10] = system: B-cell lymphoma 6 protein (Homo sapiens), P41182 [C8Q,C67R,C84N]; assay: (§3) Binding affinity to human biotinylated Avi-tagged BCL6 BTB domain C8Q/C67R/C84N triple mutant expressed in Escherichia coli BL21 (DE3) using 1 % DMSO by SPR analysis; how it was run: as §2
[11] = target: T2, B-cell lymphoma 6 protein; assay: as §3; how it was run: as §2
[12] = system: B-cell lymphoma 6 protein (Homo sapiens), P41182 [C8Q,C67R,C84N]; assay: (§4) Binding affinity to human biotinylated Avi-tagged BCL6 BTB domain C8Q/C67R/C84N triple mutant expressed in Escherichia coli BL21 (DE3) using 3 % DMSO by SPR analysis; how it was run: as §2
[13] = target: T2, B-cell lymphoma 6 protein; assay: as §4; how it was run: as §2
[14] = system: B-cell lymphoma 6 protein (Homo sapiens), P41182 [C8Q,C67R,C84N]; assay: (§5) Binding affinity to human biotinylated Avi-tagged BCL6 BTB domain C8Q/C67R/C84N triple mutant expressed in Escherichia coli BL21 (DE3) using 5 % DMSO by SPR analysis; how it was run: as §2
[15] = target: T2, B-cell lymphoma 6 protein; assay: as §5; how it was run: as §2
[16] = target: T1, B-cell lymphoma 6 protein; assay: Binding affinity to 6His-tagged human BCL6 BTB domain (7 to 128 amino acid residues) expressed in Escherichia coli Rosetta (DE3) after 1 min by fluorescence polarization assay

Compound: Nc1nccc(Nc2ccccc2)n1
pKd [1]: 2.52

Compound: O=C(O)CC(C(=O)O)N1C(=O)/C(=C2/C(=O)Nc3ccc(Br)cc32)SC1=S (stereo not drawn)
pKd [4]: 3.89

Compound: CO[C@H]1/C=C/O[C@@]2(C)Oc3c(C)c(O)c4c(O)c(cc(O)c4c3C2=O)NC(=O)/C(C)=C\C=C\[C@H](C)[C@H](O)[C@@H](C)[C@@H](O)[C@@H](C)[C@H](OC(C)=O)[C@@H]1C [RIFAMYCIN]
pKd [16]: 3.00

Compound: Nc1ncc(F)c(Nc2ccccc2)n1
pKd [1]: 3.74

Second part, the compound after the results:

pKd [1]: 5.03
Compound: O=C1Cc2cc(Nc3ncncc3Cl)ccc2N1

Activity [2]: Active
inhibition [3]: Active
Compound: Nc1ncnc(Nc2ccccc2)n1

Activity [1]: Dose-dependent effect
pKd [1]: 4.77
pKd [5]: 4.40
pKd [6]: 4.85
pKd [7]: 5.12
Rmax [7]: 245 RU
pKd [8]: 5.03
Rmax [8]: 242 RU
pKd [9]: 4.92
Rmax [9]: 243 RU
Rmax [10]: 311 RU
pKd [11]: 4.77
Rmax [12]: 302 RU
pKd [13]: 4.68
Rmax [14]: 304 RU
pKd [15]: 4.60
Compound: Ac-RSEIISTAPSSWVVPPK-OH
